Screens deposited in PubChem BioAssay by Johns Hopkins Ion Channel Center.
A selection: hits, their analogues and other compounds. The true share with any hit is near 3.5%.
MrgX1 antag = antagonists of human MrgX1 receptor, primary screen, HEK293 cells, Fluo-4 calcium flux | Mas-related G-protein coupled receptor member X1 (Homo sapiens), Q96LB2 | BAM8-22 antagonism; active compounds read low | B-score at 10 µM | hit rate 1.3% among 310,000;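 active = calcium-response B-score plate-corrected more than 3 library SD below zero, starting fluorescence within 5 deviations, no agonist response on first addition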;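 also: peak minus trough fluorescence over baseline after final BAM8-22 challenge near maximal dose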
Target sequence (Q96LB2 whole entry, looked up): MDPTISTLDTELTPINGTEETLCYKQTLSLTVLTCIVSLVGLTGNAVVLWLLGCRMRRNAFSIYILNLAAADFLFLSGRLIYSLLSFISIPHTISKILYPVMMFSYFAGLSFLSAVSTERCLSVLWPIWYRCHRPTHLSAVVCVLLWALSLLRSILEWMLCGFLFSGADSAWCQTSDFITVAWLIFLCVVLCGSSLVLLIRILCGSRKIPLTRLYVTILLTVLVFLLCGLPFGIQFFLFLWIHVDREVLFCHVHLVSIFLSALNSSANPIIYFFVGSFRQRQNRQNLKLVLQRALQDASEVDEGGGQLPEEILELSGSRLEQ
MrgX1 ag = agonists of human MrgX1 receptor, primary screen, HEK293 cells, Fluo-4 calcium flux; Mas-related G-protein coupled receptor member X1 (Homo sapiens), Q96LB2; Fluo-4 calcium fluorescence, agonist mode; active compounds read high; B-score at 10 µM; hit rate 0.44% among 310,000;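 active = calcium response B-score plate-corrected fluorescence ratio at least 3 library SD, with starting fluorescence B-score inside 5 SD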
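System – MrgX1-expressing HEK293 cells · Incubation – cells plated overnight, dye loaded 0.5 h 37 °C, 0.5 h room temperature · Technique – kinetic Fluo-4 NW fluorescence of intracellular calcium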
RGS4 act = RGS4 potentiators or activators, primary screen, cell-based, HEK293 M3R inducible RGS4, calcium flux; carbachol calcium flux Fluo4; active compounds read low; B-score at 10 µM; hit rate 0.92% among 310,000; AID 463111, 2010;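 active = B-score of the integrated calcium signal more than 4 SD below the library mean, with starting fluorescence not abnormally high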;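 also: negative B-score means reduced calcium response which marks RGS4 activation or potentiation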
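test system = M3R-expressing HEK293 line, RGS4 induced by doxycycline | probe or stimulus = carbachol at ECmax as muscarinic agonist stimulus | timing = dye loading 30 min 37 °C, buffer rest 30 min RT | signal = calcium dye Fluo4 fluorescence | evaluation = B score from integrated fluorescence ratio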
MrgX1 PAM = positive allosteric modulators of MrgX1, primary screen, HEK293 cells, Fluo-4 calcium flux. Mas-related G-protein coupled receptor member X1 (Homo sapiens), Q96LB2. FDSS; active compounds read high. B-score at 10 µM. hit rate 0.63% among 310,000. AID 588675, 2011;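 active = plate-corrected calcium response at least 3 library SD above typical, normal starting fluorescence, not activating the receptor alone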;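 also: compound read alongside a low EC10 to EC30 dose of BAM8-22 agonist; peak minus trough fluorescence over baseline measured at the second addition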
RGS4 block = RGS4 inhibitors, primary screen, cell-based, HEK293 M3R inducible RGS4, calcium flux; Regulator of G-protein signaling 4 (Homo sapiens), P49798; Fluo-4 calcium flux; active compounds read high; triggered by carbachol at its EC20; B-score at 10 µM; hit rate 0.45% among 310,000; AID 463165, 2010;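 active = B-score, a plate-corrected calcium signal, over three deviations above library mean, with baseline fluorescence within five deviations of library mean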;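 also: RGS4 expression induced by doxycycline in cells with stable M3 receptor; B-score is computed from the integrated fluorescence ratio over baseline after carbachol; higher B-score means a larger calcium signal and so more RGS4 inhibition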
Target sequence (P49798 whole entry, looked up): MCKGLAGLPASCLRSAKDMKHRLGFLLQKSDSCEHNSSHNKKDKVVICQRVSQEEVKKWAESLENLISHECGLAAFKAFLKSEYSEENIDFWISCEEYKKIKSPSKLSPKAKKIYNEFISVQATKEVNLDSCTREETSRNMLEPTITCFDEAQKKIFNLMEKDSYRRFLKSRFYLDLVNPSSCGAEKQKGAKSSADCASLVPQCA
Active calls of the source: *; i = inactive; · = no result shown.

SMILES	MrgX1 antag	MrgX1 ag	RGS4 act	MrgX1 PAM	RGS4 block
CC(CN1CCOCC1)OC(=O)c1ccc2c(c1)OCCO2 (configuration not stated)	i	i	i	i	i
CCOc1ccc(C(=O)CCN2CCCCC2)cc1	i	i	i	i	i
COc1ccc(-c2oc3ccccc3c2C(=O)OCc2ccccc2)cc1	i	i	i	8.1*	i
COc1cc(/C=C2\SC(N)=NC2=O)cc(Cl)c1O	i	30*	i	i	i
CC1Oc2ccccc2C(=O)N(CC(=O)c2ccc3c(c2)OCCO3)C1=O (configuration not stated)	i	i	i	i	i
CCNc1ccc(Br)cc(C(=O)/C=C/c2c(Cl)cccc2Cl)c1=O	-4.6*	i	i	i	i
COc1ccc(CNC(=O)C2CCN(S(=O)(=O)c3cccc4nonc34)CC2)cc1	i	i	i	i	i
Cc1ccc(C(=O)C(C(=O)/C=C/c2ccccc2)=C2SCCCS2)cc1	i	i	i	i	i
CCOC(=O)/C(C#N)=C/c1cn(CCC(=O)O)nc1-c1ccc(F)cc1	i	i	i	i	i
COc1cc(/C=C2\COC/C(=C\c3ccc(O)c(OC)c3)C2=O)ccc1O	i	i	i	i	i
COc1ccc(N2CCN(c3ncnc4scc(-c5ccc(F)cc5)c34)CC2)cc1	i	i	i	i	i
N=C1S/C(=C\c2ccc(-c3cccc(Cl)c3)o2)C(=O)N1c1nccs1	i	i	i	i	i
Clc1ccc(CNC2CCCC2)c(Cl)c1	i	i	i	i	i
COc1ccc(C2CC2C(C)=O)cc1 (configuration not stated)	i	30*	i	i	i
Nc1nc2c(s1)CCc1c-2cnn1-c1ccccc1	i	33*	i	i	i
O=C(c1cc(-c2ccccc2Cl)nc2ccccc12)N1CCC1	i	i	i	i	i
O=C(Nc1ccc(N2CCOCC2)c(Cl)c1)c1cc2ccccc2o1	i	i	-7.6*	i	i
COc1ccc(-n2c(O)c(/C=N/Nc3nc(C)cc(C)n3)c3ccccc3c2=O)cc1OC	i	i	i	i	i
CCOC(=O)Cn1c(COc2ccccc2OC)[n+](C)c2ccccc21	i	i	i	i	i
Cc1ccc(O)c(C(=O)c2cc(C#N)c(=O)n(-c3nccs3)c2)c1	i	53*	i	i	i
CCc1ccc(CNc2ccc3c(c2)ncn3C(C)(C)C)cc1	i	i	i	i	i
Cn1c(=O)c2c(ncn2CC(=O)N/N=C/C=C/c2ccco2)n(C)c1=O	i	i	i	18*	i
CC1=NOC(=O)/C1=C/c1ccc(-c2ccc(Cl)cc2)o1	i	46*	·	i	·
Cc1ccc(C)c(N2C(=O)CC(Cc3ccccc3)C2=O)c1 (configuration not stated)	i	i	i	i	i
COc1ccc(/C=C2\C(=N)N3N=C(CC(=O)N4CCCCC4)SC3=NC2=O)cc1	i	38*	i	i	i
SMILES	MrgX1 antag	MrgX1 ag	RGS4 act	MrgX1 PAM	RGS4 block
Cc1ccc(Cn2nc(C)c(NC(=O)CSc3n[nH]c(C)c3[N+](=O)[O-])c2C)cc1	-6*	i	i	i	i
CC(OC(=O)/C=C/c1ccc(Br)cc1)C(=O)N1CCOCC1 (configuration not stated)	-8*	i	i	i	i
CCCN1CCc2c(sc(NC(=S)NC(=O)c3ccccc3)c2C#N)C1	i	80*	i	i	i
C/C(=N\NC(=S)NCCc1ccccc1)c1ccc(Cl)cc1Cl	i	i	-9.1*	i	i
O=C(CSc1nnc(NC(=O)c2ccccc2Cl)s1)Nc1ccc2c(c1)oc1ccccc12	-4.6*	i	i	i	i
CCCCn1c(NC(=O)c2ccccc2Cl)c(C#N)c2nc3ccccc3nc21	i	26*	i	i	i
Cc1onc(-c2c(Cl)cccc2Cl)c1C(=O)N1CCOCC1	i	i	i	i	i
Cc1ccc2cc(/C=N/NC(=O)c3ccc(F)cc3)c(Cl)nc2c1	i	i	i	i	i
O=[N+]([O-])c1ccc(N/N=C/c2sc(N3CCOCC3)nc2-c2ccccc2)c(S(=O)(=O)Nc2ccc(Cl)cc2)c1	·	·	-7.5*	·	i
COc1ccc(CCN2CCCn3c2nc2c3c(=O)[nH]c(=O)n2C)cc1OC	i	i	i	i	i
Cc1ccc(S(=O)(=O)N2[C@@H](c3ccccc3)C(C(=O)O)=CC[C@H]2c2cccc(Cl)c2)cc1	i	i	·	7.4*	·
Cc1ccc2oc(C(=O)Nc3nonc3C)c(C)c2c1	i	i	i	i	i
COc1ccc(C(=O)NNC(=O)CSc2nc3c([nH]2)c(=O)n(C)c(=O)n3C)cc1	-4.6*	i	i	i	i
Cc1cccc(NC2=C(NC(=O)c3ccccc3)C(=O)c3ccccc3C2=O)c1	i	i	i	10*	i
CCCC[C@H]1COCCS(=O)(=O)N1Cc1ccc(Br)cc1	i	i	-7.1*	i	i
CCOc1cccc(CNc2ccc(O)cc2)c1OCc1ccccc1Cl	i	29*	i	i	i
COc1ccccc1C(=O)CSc1nccn1C	i	i	i	i	i
CC(C)CCn1c(COc2ccccc2)n[nH]c1=S	i	i	-7.1*	i	i
Cc1nonc1C(=O)N/N=C/c1cc2c(cc1Br)OCO2	-5*	i	i	i	i
CC(=O)N1CCN(C(c2ccccc2)c2ccccc2)CC1	i	i	i	i	i
